What was measured:
[1] = Inhibition of NF-kappaB in A549 cells after 5 hrs by reporter gene assay; assay type: cell-based; settings: Homo sapiens, A549, 5 h
Outline: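 A549 cells stably transfected with a pNF-κB-SEAP reporter were plated at 2 · 10^4/well and left to attach overnight. They were pre-incubated 5 h with compound at 100, 30, 10, 3, 1, 0.3, 0.1 and 0 µM, then stimulated with 10 ng/ml TNF-α for 22 h. Supernatant SEAP was read by chemiluminescence, viability by CellTiter-Blue, with four replicates per concentration.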

PBMC = experiment: Antiproliferative activity against human PBMC; assay type: functional, cell-based
Outline: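 Human peripheral blood mononuclear cells were stimulated with phytohemagglutinin, so the proliferation read-out reflects mainly T-cells.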

[2] = Inhibition of chymotrypsin like activity of human 20S proteasome
Outline: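 20S proteasome (1.3 µg) was pre-incubated 10 min at room temperature in 25 mM HEPES pH 7.5, 0.5 mM EDTA, 0.033% SDS, then added to compound in DMSO and Suc-LLVY-AMC substrate (75 µM in the substrate solution). Fluorescence (ex 360/em 465 nm) was followed 20 min at 30 °C as RFU/min. Eight inhibitor concentrations were run in triplicate, and IC50 came from a four-parameter logistic fit.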

A549 = experiment: Inhibition of NF-kappaB in A549 cells at 20 uM after 5 hrs by reporter gene assay; assay type: cell-based; settings: Homo sapiens

SMILES | EC50 [1] | also measured
O=C(c1ccccc1)c1ccc2[nH]c(NC(=O)c3csc(C4CCN(c5ncnc6nc[nH]c56)CC4)n3)nc2c1 | 300 nM | –
COc1cccc(NC(=O)N2CCC(c3nc(C(=O)N4CCN(c5cccc(C(F)(F)F)c5)CC4)cs3)CC2)c1 | 7200 nM | –
COc1nc(OC)nc(N2CCC(c3nc(C(=O)N4CCN(c5cccc(C(F)(F)F)c5)CC4)cs3)CC2)n1 | 4700 nM | IC50 (PBMC): 15000 nM
COc1cc2ncnc(N3CCC(c4nc(C(=O)Nc5nc6cc(C(=O)c7ccccc7)ccc6[nH]5)cs4)CC3)c2cc1OC | 300 nM | –
O=C(c1csc(C2CCN(S(=O)(=O)c3ccc(F)cc3Cl)CC2)n1)N1CCN(c2cccc(C(F)(F)F)c2)CC1 | 20000 nM | –
COc1cc(N2CCC(c3nc(C(=O)N4CCN(c5cccc(C(F)(F)F)c5)CC4)cs3)CC2)nc(OC)n1 | 5000 nM | –
O=C(c1ccccc1)c1ccc2[nH]c(NC(=O)c3csc(C4CCN(c5ncnc6ccsc56)CC4)n3)nc2c1 | 200 nM | IC50 (PBMC): 2200 nM
Cc1cc2nccc(N3CCC(c4nc(C(=O)Nc5nc6cc(C(=O)c7ccccc7)ccc6[nH]5)cs4)CC3)n2n1 | 100 nM | –
N#Cc1ccc(CN2CCC(c3nc(C(=O)Nc4nc5cc(C(=O)c6ccccc6)ccc5[nH]4)cs3)CC2)cc1 | 300 nM | –
O=C(c1ccccc1)c1ccc2[nH]c(NC(=O)c3csc(C4CCN(C(=O)c5ccccc5OC(F)(F)F)CC4)n3)nc2c1 | 800 nM | –
O=C(c1ccccc1)c1ccc2[nH]c(NC(=O)c3csc(C4CCN(c5ccnc6ncnn56)CC4)n3)nc2c1 | 100 nM | IC50 (PBMC): 3600 nM
COc1cc(N2CCC(c3nc(C(=O)Nc4nc5cc(C(=O)c6ccccc6)ccc5[nH]4)cs3)CC2)nc(OC)n1 | 300 nM | IC50 [2]: > 3000 nM
N#Cc1ccc(CN2CCC(c3nc(C(=O)N4CCN(c5cccc(C(F)(F)F)c5)CC4)cs3)CC2)cc1 | 8500 nM | –
Cc1cc2nnc(C(=O)N3CCC(c4nc(C(=O)NC5CCN(Cc6ccccc6)C5)cs4)CC3)c(C)n2n1 (stereo not given) | – | IC50 [2]: 580 nM; inhibition (A549): 30%; IC50 (PBMC): 37000 nM
O=C(c1ccccc1)c1ccc2[nH]c(NC(=O)c3csc(C4CCN(c5ccncc5[N+](=O)[O-])CC4)n3)nc2c1 | 300 nM | –
COc1nc(OC)nc(N2CCC(c3nc(C(=O)Nc4nc5cc(C(=O)c6ccsc6)ccc5[nH]4)cs3)CC2)n1 | 400 nM | –
O=C(c1csc(C2CCN(c3ccc(C(F)(F)F)cc3)CC2)n1)N1CCN(c2cccc(C(F)(F)F)c2)CC1 | 20000 nM | IC50 [2]: 480 nM
O=C(Nc1cccc(F)c1)N1CCC(c2nc(C(=O)N3CCN(c4cccc(C(F)(F)F)c4)CC3)cs2)CC1 | 3400 nM | –
O=C(c1ccccc1)c1ccc2[nH]c(NC(=O)c3csc(C4CCN(c5cc(C(F)(F)F)ncn5)CC4)n3)nc2c1 | 500 nM | –
COc1nc(OC)nc(N2CCC(c3nc(C(=O)Nc4nc5cc(C(=O)c6ccccc6)ccc5[nH]4)cs3)CC2)n1 | 800 nM | –
Cc1cc2nnc(C(=O)N3CCC(c4nc(C(=O)N5CCN(c6cccc(C(F)(F)F)c6)CC5)cs4)CC3)c(C)n2n1 | > 20000 nM | –
Cc1cc2nnc(C(=O)N3CCC(c4nc(C(=O)Nc5nc6cc(C(=O)c7ccccc7)ccc6[nH]5)cs4)CC3)c(C)n2n1 | 900 nM | –
O=C(c1ccsc1)c1ccc2[nH]c(NC(=O)c3csc(C4CCN(c5ncnc6ccsc56)CC4)n3)nc2c1 | 500 nM | –
O=C(c1csc(C2CCN(S(=O)(=O)c3cccs3)CC2)n1)N1CCN(c2cccc(C(F)(F)F)c2)CC1 | 20000 nM | –
COC(=O)c1nc2nccc(N3CCC(c4nc(C(=O)Nc5nc6cc(C(=O)c7ccccc7)ccc6[nH]5)cs4)CC3)n2n1 | 500 nM | IC50 (PBMC): 2500 nM
Cc1cc2nc(NC(=O)c3csc(C4CCN(c5ncnc6ccsc56)CC4)n3)[nH]c2cc1C | 300 nM | –
Cc1cc2nc(NC(=O)c3csc(C4CCN(C(=O)c5ccccc5OC(F)(F)F)CC4)n3)[nH]c2cc1C | 3000 nM | –

Reference: ChEMBL document CHEMBL1137516, “A novel class of potent NF-kappaB signaling inhibitors” (Bioorg Med Chem Lett, 2007)
